Data: ChEMBL document CHEMBL5303300, “EUbOPEN Chemogenomics Library - Multiplex” (2023)
Where “and” joins values, the source holds several entries; their conditions need not be identical. Identical values can stand only once.

System: Fibroblast
Assay: Multiplex assay against human fibroblast
Assay type: toxicity, cell-based
Settings: number of replicates 2
Method in brief: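 Compound was added to live cells that had been stained at seeding with Hoechst33342, BioTracker Green Microtubule Cytoskeleton Dye, MitoTracker Red and Annexin V Alexa Fluor 680, and imaging followed on a CQ1 microscope at 37°C and 5% CO2. CellPathfinder machine-learning gating divided cells into Hoechst high-intensity objects or normal cells, normal cells into healthy, pyknosed or fragmented nuclei, and pyknosed cells into mitotic or apoptotic. Tubulin, mitochondrial-mass and membrane-permeability phenotypes are per cents of healthy-nucleus cells.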

[1] = 12 h, 1 µM, compound concentration 1 uM
[2] = 12 h, 10 µM, compound concentration 10 uM
[3] = 24 h, 1 µM, compound concentration 1 uM
[4] = 24 h, 10 µM, compound concentration 10 uM
[5] = 48 h, 1 µM, compound concentration 1 uM
[6] = 48 h, 10 µM, compound concentration 10 uM

SMILES: Br.Cc1cccc(C2CN(C)CCc3c2cc(O)c(O)c3Cl)c1 (stereo unspecified)
- Population Apoptotic (%) [1]: 50% and 47%
- Population Fragmented Nuclei (%) [1]: 10% and 13%
- Population Healthy Nuclei (%) [1]: 79%
- Population Hoechst High Intensity Objects (%) [1]: 0%
- Population Membrane Permeable-Phenotype (%) [1]: 1% and 4%
- Population Mitochondria Different-Phenotype (%) [1]: 0% and 1%
- Population Mitotic Cells (%) [1]: 50% and 52%
- Population Normal (%) [1]: 100%
- Population Pyknosed Nuclei (%) [1]: 10% and 6%
- Population Tubulin-Different-Phenotype (%) [1]: 9% and 5%
- Total Cell Count [1]: 210 and 248
- Population Apoptotic (%) [2]: 68% and 66%
- Population Fragmented Nuclei (%) [2]: 11% and 13%
- Population Healthy Nuclei (%) [2]: 77% and 78%
- Population Hoechst High Intensity Objects (%) [2]: 0%
- Population Membrane Permeable-Phenotype (%) [2]: 2%
- Population Mitochondria Different-Phenotype (%) [2]: 1% and 5%
- Population Mitotic Cells (%) [2]: 31% and 33%
- Population Normal (%) [2]: 99% and 100%
- Population Pyknosed Nuclei (%) [2]: 11% and 8%
- Population Tubulin-Different-Phenotype (%) [2]: 10% and 11%
- Total Cell Count [2]: 167 and 173
- Population Apoptotic (%) [3]: 57% and 53%
- Population Fragmented Nuclei (%) [3]: 10% and 14%
- Population Healthy Nuclei (%) [3]: 82% and 80%
- Population Hoechst High Intensity Objects (%) [3]: 0%
- Population Membrane Permeable-Phenotype (%) [3]: 1%
- Population Mitochondria Different-Phenotype (%) [3]: 0% and 1%
- Population Mitotic Cells (%) [3]: 42% and 46%
- Population Normal (%) [3]: 99% and 100%
- Population Pyknosed Nuclei (%) [3]: 6% and 5%
- Population Tubulin-Different-Phenotype (%) [3]: 8% and 3%
- Total Cell Count [3]: 205 and 242
- Population Apoptotic (%) [4]: 50% and 70%
- Population Fragmented Nuclei (%) [4]: 10% and 15%
- Population Healthy Nuclei (%) [4]: 79% and 78%
- Population Hoechst High Intensity Objects (%) [4]: 0%
- Population Membrane Permeable-Phenotype (%) [4]: 3% and 0%
- Population Mitochondria Different-Phenotype (%) [4]: 0%
- Population Mitotic Cells (%) [4]: 50% and 30%
- Population Normal (%) [4]: 100%
- Population Pyknosed Nuclei (%) [4]: 9% and 5%
- Population Tubulin-Different-Phenotype (%) [4]: 8% and 7%
- Total Cell Count [4]: 165 and 174
- Population Apoptotic (%) [5]: 50% and 62%
- Population Fragmented Nuclei (%) [5]: 13%
- Population Healthy Nuclei (%) [5]: 80% and 83%
- Population Hoechst High Intensity Objects (%) [5]: 0%
- Population Membrane Permeable-Phenotype (%) [5]: 1% and 2%
- Population Mitochondria Different-Phenotype (%) [5]: 1% and 0%
- Population Mitotic Cells (%) [5]: 50% and 37%
- Population Normal (%) [5]: 99% and 100%
- Population Pyknosed Nuclei (%) [5]: 5% and 3%
- Population Tubulin-Different-Phenotype (%) [5]: 4% and 1%
- Total Cell Count [5]: 211 and 238
- Population Apoptotic (%) [6]: 44% and 100%
- Population Fragmented Nuclei (%) [6]: 12% and 15%
- Population Healthy Nuclei (%) [6]: 82%
- Population Hoechst High Intensity Objects (%) [6]: 0%
- Population Membrane Permeable-Phenotype (%) [6]: 2% and 0%
- Population Mitochondria Different-Phenotype (%) [6]: 0%
- Population Normal (%) [6]: 100%
- Population Pyknosed Nuclei (%) [6]: 5% and 1%
- Population Tubulin-Different-Phenotype (%) [6]: 3% and 4%
- Total Cell Count [6]: 178 and 170

SMILES: COCCNC1CCC(Nc2cc(-c3csc(NCC4(C#N)CCOCC4)n3)c(Cl)cn2)CC1 (stereo unspecified)
- Population Apoptotic (%) [1]: 50% and 31%
- Population Fragmented Nuclei (%) [1]: 7% and 12%
- Population Healthy Nuclei (%) [1]: 73% and 67%
- Population Hoechst High Intensity Objects (%) [1]: 0%
- Population Membrane Permeable-Phenotype (%) [1]: 2% and 7%
- Population Mitochondria Different-Phenotype (%) [1]: 1% and 2%
- Population Mitotic Cells (%) [1]: 50% and 68%
- Population Normal (%) [1]: 99%
- Population Pyknosed Nuclei (%) [1]: 19% and 20%
- Population Tubulin-Different-Phenotype (%) [1]: 13% and 12%
- Total Cell Count [1]: 154 and 189
- Population Apoptotic (%) [2]: 48% and 47%
- Population Fragmented Nuclei (%) [2]: 10% and 15%
- Population Healthy Nuclei (%) [2]: 70% and 68%
- Population Hoechst High Intensity Objects (%) [2]: 0%
- Population Membrane Permeable-Phenotype (%) [2]: 12% and 13%
- Population Mitochondria Different-Phenotype (%) [2]: 5% and 10%
- Population Mitotic Cells (%) [2]: 51% and 52%
- Population Normal (%) [2]: 99% and 100%
- Population Pyknosed Nuclei (%) [2]: 18% and 16%
- Population Tubulin-Different-Phenotype (%) [2]: 79% and 67%
- Total Cell Count [2]: 219 and 209
- Population Apoptotic (%) [3]: 55% and 74%
- Population Fragmented Nuclei (%) [3]: 10% and 4%
- Population Healthy Nuclei (%) [3]: 71% and 80%
- Population Hoechst High Intensity Objects (%) [3]: 0%
- Population Membrane Permeable-Phenotype (%) [3]: 4% and 6%
- Population Mitochondria Different-Phenotype (%) [3]: 3% and 0%
- Population Mitotic Cells (%) [3]: 44% and 25%
- Population Normal (%) [3]: 99% and 100%
- Population Pyknosed Nuclei (%) [3]: 17% and 15%
- Population Tubulin-Different-Phenotype (%) [3]: 20% and 19%
- Total Cell Count [3]: 163 and 170
- Population Apoptotic (%) [4]: 53% and 65%
- Population Fragmented Nuclei (%) [4]: 14% and 13%
- Population Healthy Nuclei (%) [4]: 72% and 73%
- Population Hoechst High Intensity Objects (%) [4]: 1% and 0%
- Population Membrane Permeable-Phenotype (%) [4]: 11%
- Population Mitochondria Different-Phenotype (%) [4]: 18%
- Population Mitotic Cells (%) [4]: 46% and 34%
- Population Normal (%) [4]: 98% and 100%
- Population Pyknosed Nuclei (%) [4]: 12%
- Population Tubulin-Different-Phenotype (%) [4]: 87% and 70%
- Total Cell Count [4]: 206 and 210
- Population Apoptotic (%) [5]: 59% and 68%
- Population Fragmented Nuclei (%) [5]: 9% and 11%
- Population Healthy Nuclei (%) [5]: 57% and 55%
- Population Hoechst High Intensity Objects (%) [5]: 0%
- Population Membrane Permeable-Phenotype (%) [5]: 14%
- Population Mitochondria Different-Phenotype (%) [5]: 3% and 1%
- Population Mitotic Cells (%) [5]: 40% and 31%
- Population Normal (%) [5]: 100%
- Population Pyknosed Nuclei (%) [5]: 33% and 32%
- Population Tubulin-Different-Phenotype (%) [5]: 30% and 22%
- Total Cell Count [5]: 154 and 174
- Population Apoptotic (%) [6]: 54% and 76%
- Population Fragmented Nuclei (%) [6]: 15% and 13%
- Population Healthy Nuclei (%) [6]: 64% and 67%
- Population Hoechst High Intensity Objects (%) [6]: 0% and 1%
- Population Membrane Permeable-Phenotype (%) [6]: 12% and 10%
- Population Mitochondria Different-Phenotype (%) [6]: 18% and 16%
- Population Mitotic Cells (%) [6]: 45% and 23%
- Population Normal (%) [6]: 99%
- Population Pyknosed Nuclei (%) [6]: 20% and 19%
- Population Tubulin-Different-Phenotype (%) [6]: 81% and 71%
- Total Cell Count [6]: 207 and 200
